Converted amounts (≈) assume the structure as drawn.
Assays:
[1] = test system: Mycobacterium tuberculosis; assay: Selectivity ratio of MIC for antibacterial activity against non-replicating Mycobacterium tuberculosis H37Rv harboring pFCA-luxAB to MIC100 for antibacterial activity against replicating Mycobacterium tuberculosis H37Rv; type: functional
[2] = test system: Mycobacterium tuberculosis; assay: Antibacterial activity against non-replicating Mycobacterium tuberculosis H37Rv harboring pFCA-luxAB preincubated for 10 days under anaerobic condition followed by incubation under ambient gaseous condition for 28 hrs by LORA; type: functional
Procedure, shortened: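 Mtb H37Rv is electroporated with pFCA-luxAB and diluted in 7H12 broth to A570 0.03–0.05 (3,000–7,000 RLU per 100 µL). Cells are added to two-fold serial dilutions and held anaerobic (O2 <0.16%; 10% H2, 5% CO2, 85% N2) for 10 days. A 28 h recovery in 5% CO2 air follows, then luminescence is read.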

SMILES | selectivity ratio [1] | MIC [2]
C=C[C@]1(C)C[C@@H](OC(=O)CSC(C)(C)CNC(=O)[C@H](N)CC(C)C)[C@]2(C)[C@H](C)CC[C@]3(CCC(=O)[C@H]32)[C@@H](C)[C@@H]1O | 1.27 | 1.98 µg/mL (≈ 3.42 µM)
CC[C@]1(C)C[C@@H](OC(=O)CSC(C)(C)CNC(=O)[C@H](N)CC(C)C)[C@]2(C)[C@H](C)CC[C@]3(CCC(=O)[C@H]32)[C@@H](C)[C@@H]1O | 1.33 | 1.04 µg/mL (≈ 1.79 µM)
CC(=O)NC[C@H]1CN(c2ccc(N3CCOCC3)c(F)c2)C(=O)O1 [LINEZOLID] | 1.05 | 0.63 µg/mL (≈ 1.87 µM)
CC[C@@H](CO)NCCN[C@@H](CC)CO [ETHAMBUTOL] | >128 | > 100 µg/mL
C=C[C@]1(C)C[C@@H](OC(=O)CSC(C)(C)CNC(=O)[C@H](N)C(C)C)[C@]2(C)[C@H](C)CC[C@]3(CCC(=O)[C@H]32)[C@@H](C)[C@@H]1O [VALNEMULIN] | 1.14 | 3.56 µg/mL (≈ 6.3 µM)
CC[C@]1(C)C[C@@H](OC(=O)CSC(C)(C)CNC(=O)[C@H](N)CC(C)C)[C@]2(C)[C@H](C)CC[C@]3(CC[C@@H](O)[C@H]32)[C@@H](C)[C@@H]1O | 1.45 | 1.2 µg/mL (≈ 2.06 µM)
NNC(=O)c1ccncc1 [ISONIAZID] | >2500 | > 100 µg/mL
C=C[C@]1(C)C[C@@H](OC(=O)CSC(C)(C)CNC(=O)[C@H](N)CC(C)C)[C@]2(C)[C@H](C)CC[C@]3(CC[C@@H](O)[C@H]32)[C@@H](C)[C@@H]1O | 1.13 | 3.46 µg/mL (≈ 5.96 µM)

Source: ChEMBL document CHEMBL4229550, “An antimycobacterial pleuromutilin analogue effective against dormant bacilli” (Bioorg Med Chem, 2018)
